Measurements as given in PMC12243159 (RSC Medicinal Chemistry, 2025).
“Also recorded” adds a separate entry of the source. Where two headings read alike, the source gives them in different places.

Tests used:
hCA VI = hCA VI (Homo sapiens, UniProt P23280); experiment: stopped-flow CO2 hydration assay, hCA VI; format: biochemical
[1] = test system: non-small cell lung carcinoma A549; experiment: cell proliferation, CCK-8 assay, A549; format: cell-based; settings: A549 cells, 72 hours, hypoxic conditions
[2] = test system: pancreatic epithelioid carcinoma PANC-1; experiment: cell proliferation, CCK-8 assay, PANC-1; format: cell-based; settings: PANC-1 cells, 72 hours, hypoxic conditions
MDA-MB-231 cells = experiment: cell proliferation assay, cell counting by flow cytometry; format: cell-based, human; settings: MDA-MB-231, 72 hours, hypoxic conditions
Method in brief: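 MDA-MB-231 cells were grown in DMEM with 10% FBS, 1% penicillin/streptomycin and 1% glutamine, kept at low passage, and held under hypoxia (1% O₂, 5% CO₂). Cells were seeded at 10.000 per well and treated in 1% FBS with increasing compound concentrations for 72 h at 37 °C. They were then detached with trypsin/2 mM EDTA and counted by flow cytometry. Counts are given as % of untreated control (mean ± SEM) with IC₅₀.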

hCA II [3] = target: T1, hCA II (Homo sapiens, UniProt P00918); settings: read-out: KI hCA II; stopped-flow hydration assay; values marked *; cited from earlier work
hCA I = hCA I (Homo sapiens, UniProt P00915); experiment: stopped-flow CO2 hydration assay, hCA I; format: biochemical
Sequence of hCA I (P00915 whole entry): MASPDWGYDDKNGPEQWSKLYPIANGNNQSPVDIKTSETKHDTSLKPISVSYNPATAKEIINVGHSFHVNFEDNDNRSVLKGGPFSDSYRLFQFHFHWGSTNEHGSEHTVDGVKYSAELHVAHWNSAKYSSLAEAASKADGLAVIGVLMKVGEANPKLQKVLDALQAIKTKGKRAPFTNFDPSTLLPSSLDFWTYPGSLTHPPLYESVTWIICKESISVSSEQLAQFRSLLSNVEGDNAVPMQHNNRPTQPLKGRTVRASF
Method in brief: (§1)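 Recombinant in-house enzyme, preincubated 15 min at room temperature with inhibitor. Inhibitor stock was 0.1 mM in water, diluted down to 0.01 nM. CO₂ (1.7–17 mM) hydration was followed by stopped-flow with 0.2 mM phenol red at 557 nm, in 20 mM HEPES pH 7.5 with 20 mM Na₂SO₄, over 10–100 s. Initial rates came from six traces and were corrected for the uncatalysed rate. Ki was obtained by non-linear least squares, mean of ≥3 measurements.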

hCA II [4] = target: T1, hCA II; experiment: stopped-flow CO2 hydration assay, hCA II; format: biochemical
Method in brief: as §1

hCA IX = hCA IX (Homo sapiens, UniProt Q16790); experiment: stopped-flow CO2 hydration assay, hCA IX; format: biochemical; settings: for SI I/IX: ratio of KI hCA I to KI hCA IX; for SI II/IX: ratio of KI hCA II to KI hCA IX
hCA XII = hCA XII (Homo sapiens, UniProt O43570); experiment: stopped-flow CO2 hydration assay, hCA XII; format: biochemical; settings: for SI I/XII: ratio of KI hCA I to KI hCA XII
Sequence of hCA XII (O43570 25-354): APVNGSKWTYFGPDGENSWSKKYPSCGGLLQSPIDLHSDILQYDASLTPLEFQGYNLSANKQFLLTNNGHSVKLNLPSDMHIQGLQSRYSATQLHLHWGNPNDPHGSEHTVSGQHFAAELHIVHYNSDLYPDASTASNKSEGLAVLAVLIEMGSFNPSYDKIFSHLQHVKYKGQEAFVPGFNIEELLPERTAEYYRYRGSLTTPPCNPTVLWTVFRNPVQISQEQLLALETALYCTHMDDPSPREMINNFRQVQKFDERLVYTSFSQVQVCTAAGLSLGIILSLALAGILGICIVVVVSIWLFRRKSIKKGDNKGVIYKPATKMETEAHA

Sequence of hCA VI (P23280 18-308): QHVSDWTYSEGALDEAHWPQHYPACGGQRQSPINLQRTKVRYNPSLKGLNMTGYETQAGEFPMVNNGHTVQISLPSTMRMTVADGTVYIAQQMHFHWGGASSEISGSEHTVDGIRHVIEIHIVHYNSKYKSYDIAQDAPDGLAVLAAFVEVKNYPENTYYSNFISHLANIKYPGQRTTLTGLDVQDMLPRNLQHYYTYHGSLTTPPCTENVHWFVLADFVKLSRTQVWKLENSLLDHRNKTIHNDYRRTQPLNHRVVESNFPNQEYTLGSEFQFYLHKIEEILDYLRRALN

SMILES | Ki (hCA VI) [nM] | antiproliferative effect [1] | antiproliferative effect [2] | anti-proliferative effect (MDA-MB-231 cells) | Ki (hCA II [3]) [nM] | Ki (hCA I) [nM] | Ki (hCA II [4]) [nM] | Ki (hCA IX) [nM] | SI I/IX (hCA IX) | SI II/IX (hCA IX) | SI I/XII (hCA XII) | Ki (hCA XII; KI hCA XII, stopped-flow hydration assay) [nM] | SI II/XII (hCA XII; ratio of KI hCA II to KI hCA XII)
C#Cc1cccc(Nc2ncnc3cc(OCCOC)c(OCCOC)cc23)c1 [ERL, erlotinib] | 453 | displayed an antiproliferative effect | displayed an antiproliferative effect | mild reduction of cell proliferation; also recorded: low efficacy | 3980 |  |  |  |  |  |  |  | 
Cc1cn([C@H]2C[C@H](N=[N+]=[N-])[C@@H](CO)O2)c(=O)[nH]c1=O [AZT, azidothymidine, reference compound] | 505 |  |  |  | 684 | 250 | 12.1 | 25.7 | 9.73 | 0.47 | 43.86 |  | 
NS(=O)(=O)c1ccc(NC(=O)Nc2ccc(F)cc2)cc1 [SLC-0111] |  | ineffective | ineffective |  |  |  |  |  |  |  |  |  | 
COCCOc1cc2ncnc(Nc3cccc(-c4cn(CCOCCOCCOCCNC(=S)Nc5ccc(S(N)(=O)=O)c(C)c5Br)nn4)c3)c2cc1OCCOC [compound 9, 4-(3-(2-(2-(2-(2-(4-(3-((6,7-Bis(2-methoxyethoxy)quinazolin-4-yl)amino)phenyl)-1H-1,2,3-triazol-1-yl)ethoxy)ethoxy)ethoxy)ethyl)thioureido)-3-bromo-2-methylbenzenesulfonamide] |  |  |  |  |  | 4910 | 531 | 1340 | 3.65 | 0.39 | 70.3 | 69.8 | 7.61
